# TRPC4 act: activators of mouse TRPC4 channel, primary screen, Fluo4 calcium, HEK293 TRPC4beta/mu-opioid cells; B-score at 10 µM; 310,000 tested, 0.49% active; Short transient receptor potential channel 4 (Mus musculus), Q9QUQ5; Fluo4 calcium fluorescence; hits give high values;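 active = B-score above 5 SD of library B-scores, and initial fluorescence ratio not above library mean plus 5 SD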;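 also: positive B-score marks a calcium rise read as TRPC4 activation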
# Target sequence (Q9QUQ5 whole entry, looked up): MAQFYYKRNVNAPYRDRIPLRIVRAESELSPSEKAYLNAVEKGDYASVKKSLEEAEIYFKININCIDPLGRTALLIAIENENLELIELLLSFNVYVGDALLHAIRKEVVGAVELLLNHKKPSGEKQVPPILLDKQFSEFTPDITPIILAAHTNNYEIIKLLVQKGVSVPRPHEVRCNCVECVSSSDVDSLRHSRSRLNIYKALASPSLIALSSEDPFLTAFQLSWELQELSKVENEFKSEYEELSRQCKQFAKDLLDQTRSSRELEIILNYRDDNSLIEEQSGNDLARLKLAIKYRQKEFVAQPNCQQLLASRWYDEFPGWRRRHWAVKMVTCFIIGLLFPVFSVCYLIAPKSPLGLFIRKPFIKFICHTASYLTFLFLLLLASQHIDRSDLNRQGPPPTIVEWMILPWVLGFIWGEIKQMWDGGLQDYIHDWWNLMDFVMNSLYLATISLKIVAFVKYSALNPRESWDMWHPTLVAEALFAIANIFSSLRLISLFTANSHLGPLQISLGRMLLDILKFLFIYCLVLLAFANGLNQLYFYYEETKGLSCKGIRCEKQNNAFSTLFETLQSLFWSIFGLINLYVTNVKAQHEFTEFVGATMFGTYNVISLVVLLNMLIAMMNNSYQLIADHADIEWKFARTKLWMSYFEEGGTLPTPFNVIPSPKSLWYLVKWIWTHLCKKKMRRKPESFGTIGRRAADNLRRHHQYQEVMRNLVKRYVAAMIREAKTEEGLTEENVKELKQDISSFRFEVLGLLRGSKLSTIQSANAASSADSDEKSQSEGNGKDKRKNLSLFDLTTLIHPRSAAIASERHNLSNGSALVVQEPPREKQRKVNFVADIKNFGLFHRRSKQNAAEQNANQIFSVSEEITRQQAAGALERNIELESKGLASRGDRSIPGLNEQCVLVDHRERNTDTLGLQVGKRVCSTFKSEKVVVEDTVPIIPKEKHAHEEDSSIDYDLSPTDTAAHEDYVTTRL
#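 Material: HEK293 stable line with TRPC4beta plus mu-opioid receptor; technique: Fluo4 calcium-sensitive dye fluorescence, kinetic, 1 Hz baseline; timing: Fluo4 dye loading 45 min at room temperature, 110 s recording; controls: assay buffer as low control, maximal DAMGO as high control; read-out: integrated baseline-normalised fluorescence ratio, converted to per-well B score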
# TRPC6 act: mouse TRPC6 channel activators, primary screen, cell-based, HEK293, membrane potential dye. AID 2550, 2010. 310,000 tested, 0.13% active. B-score at 10 µM. HEK293-TRPC6 membrane potential dye fluorescence; hits give high values;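 active = B-score of the integrated fluorescence ratio above library mean plus 3 SD, and starting fluorescence ratio within library mean plus 5 SD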;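 also: higher score means more depolarization so channel activation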
# TRPC4 potent: positive allosteric modulators of TRPC4, primary screen, cell-based, mouse TRPC4beta, HEK293 mu-opioid, Fluo-4 calcium; DAMGO EC20, Fluo-4 Ca2+ flux; hits give high values; B-score at 10 µM; 310,000 tested, 0.42% active; AID 2227, 2009;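 active = B-score of calcium response area above 5 SD of library B-scores, with initial fluorescence ratio within 5 SD of library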
# TRPC6 inhibitor: mouse TRPC6 channel inhibitors, primary screen, cell-based, HEK293, membrane potential dye; Short transient receptor potential channel 6 (Mus musculus), Q61143; ACh-evoked depolarization; hits give low values; B-score at 10 µM; 310,000 tested, 1.1% active;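 active = B-score under library mean minus 3 SD, initial fluorescence not abnormally high, positive integrated signal ratio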;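 also: B-score derived from integrated fluorescence ratio over the kinetic read; more negative B-score means stronger inhibition of depolarization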
# TRPC4 inh: inhibitors of mouse TRPC4 channel, primary screen, Fluo4 calcium, HEK293 TRPC4beta/mu-opioid cells; Short transient receptor potential channel 4 (Mus musculus), Q9QUQ5; DAMGO-evoked Fluo4 calcium flux; hits give low values; B-score at 10 µM; 300,000 tested, 0.39% active; AID 2247, 2010;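 active = B-score over 3 SD under the library average, no early fluorescence shift, positive overall ratio signal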
#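 Test system – stable TRPC4beta/mu-opioid receptor HEK293 cells · Probe or stimulus – DAMGO, a submaximal dose followed by a maximal one · Dosing – one concentration per compound · Signal – Fluo4 calcium fluorescence by kinetic imaging, 5 s 1 Hz baseline · Evaluation – per-well B score of integrated baseline-normalized Fluo4 ratio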
# Hits are given with their value; . = inactive. Hits are enriched below; roughly 2.3% of the tested compounds scored in any of these assays.
SMILES,TRPC4 act,TRPC6 act,TRPC4 potent,TRPC6 inhibitor,TRPC4 inh
NCCNc1ccc([N+](=O)[O-])cc1,62,.,.,.,.
CCN(CC)c1cc(C)c2cc(NC(=O)c3ccccc3F)ccc2n1,.,.,.,.,.
N#Cc1c(NC(=O)COC(=O)c2ccc(S(=O)(=O)N3CCCC3)cc2)sc2c1CCCCC2,.,.,.,.,.
COc1cc(CN2CCC(N3CCC(C(=O)N4CCCC4)CC3)CC2)cc2c1OCO2,.,.,.,.,.
Nc1cc(C(=O)N/N=C/c2cccc([N+](=O)[O-])c2)n[nH]c1=O,.,.,.,.,.
CN(CC1CCCN(CCc2cccc(C(F)(F)F)c2)C1)C(=O)c1cc2ccccc2o1 (stereo unspecified),.,.,.,.,-8
CC(C)(C)NCC(O)CON=C1c2ccccc2-c2ccccc21 (stereo unspecified),.,.,10,.,.
CCc1nc2oc3ccccc3c(=O)c2cc1C(=O)OC,.,.,.,.,.
Cc1nc(N2CCCCC2)c(C#N)c(C)c1[N+](=O)[O-],.,.,.,.,-5
CCc1cc2c(=O)oc(-c3ccc(Br)cc3)nc2s1,.,.,.,.,.
COc1ccccc1C1CCN(C(=O)c2ccccc2)CC1,.,.,.,.,.
CCOC(=O)C1(C)NC(c2cccs2)C2C(=O)N(c3ccc(OC)cc3)C(=O)C21 (stereo unspecified),.,.,.,.,.
CCN1CCN(S(=O)(=O)c2c(C)cc(C)cc2C)CC1,.,.,21,.,.
CC(COc1ccc(C(C)C)cc1)NC(=O)c1ccc(Br)o1 (stereo unspecified),.,.,.,.,.
CNC(=O)N(O)C1N(/N=C/c2ccc(C)cc2)C(=S)SC1(C)C (stereo unspecified),.,.,.,.,.
O=C(NC(C(=O)N/N=C/c1cccnc1)c1n[nH]c(=O)c2ccccc12)c1ccccc1 (stereo unspecified),53,.,.,.,.
O=C(O)c1ccc(NC(=S)NC(=O)c2ccc(-c3ccccc3)cc2)cc1,.,.,.,.,-6
CCOC(=O)COc1c(OC)cc(Cl)cc1C1NC(=O)NC(C)=C1C(C)=O (stereo unspecified),.,.,.,.,.
O=Cc1[nH]c2ccccc2c1N(C(=O)CCl)c1ccc([N+](=O)[O-])cc1,45,.,.,.,.
COc1ccc(C)cc1S(=O)(=O)N1CCCC(C(=O)N2CCOCC2)C1 (stereo unspecified),.,.,.,.,.
Cc1ccc(N(C(=O)c2snc(C(N)=O)c2N)C(C(=O)NCC2CCCO2)c2ccc3ncccc3c2)cc1 (stereo unspecified),.,.,.,.,.
c1ccc(-c2cn(-c3ccccc3)c3ncnc(N4CCCCC4)c23)cc1,.,.,.,.,.
COc1ccccc1C(=O)NNC1=C(C(=O)C(F)(F)F)CCC1,93,.,.,.,.
O=C(NC1CCCCC1)C(c1ccccc1)N(Cc1ccco1)C(=O)c1csnn1 (stereo unspecified),.,.,.,.,.
CNc1nc(SC)nc2ccsc12,.,.,.,.,.
SMILES,TRPC4 act,TRPC6 act,TRPC4 potent,TRPC6 inhibitor,TRPC4 inh
CCc1cc(Cl)c(OC)c(C(=O)NC[C@@H]2CCCN2CC)c1O,70,.,.,.,.
Cc1cccn2c(=O)c3cc(C(=O)N(C)C)n(C)c3nc12,.,.,25,.,.
COCc1cc(CN2CCCC(C(=O)c3cccc(C(F)(F)F)c3)C2)ccc1OC (stereo unspecified),.,.,.,.,.
COc1ccc(CC(=O)Nc2ccccc2Oc2ccccc2)cc1,.,.,.,.,-6
Cc1cc(NCc2ccccc2)c2ccccc2n1,.,.,.,.,.
COc1ccc2nc3cc(Cl)ccc3c(Nc3cc(CN4CCCC4)c(O)c(CN4CCCC4)c3)c2n1,.,.,.,-6.6,.
Cc1sc2ncnc(NCC(C)(C)N3CCOCC3)c2c1C,162,.,.,.,.
Fc1ccc(CNC(=S)NCc2cccc(Cl)c2)cc1,.,.,.,.,.
CCN(CC)CCNC(=O)c1ccc(NC(=O)C2CCN(S(=O)(=O)c3ccc4c(c3)OCCO4)CC2)cc1,.,.,.,.,.
CC(=O)Nc1cccc(NC(=O)c2ccc(C(=O)Nc3cccc(NC(C)=O)c3)nc2)c1,73,.,.,.,.
COc1ccccc1CNC(=O)COc1ccc(S(=O)(=O)N2CCCC2)cc1,.,.,.,.,.
COc1ccc(C(CNC(=O)Cc2cccs2)N(C)C)cc1 (stereo unspecified),99,.,.,.,.
CC1CN(CCOCCOc2ccccc2-c2ccccc2)CC(C)O1 (stereo unspecified),63,.,.,.,.
CN(C)C(=O)c1c(NC(=O)c2ccccc2)sc2c1CCC2,.,.,.,.,.
CCCc1cc(C(=O)Nc2cc(C)ccc2O)no1,.,.,.,.,.
CCCn1c(NCc2ccc(C)o2)nc2ccccc21,.,.,.,.,-6
O=C(NCc1ccccc1Cl)c1ccc(CSc2nc3ccncc3[nH]2)cc1,.,.,.,.,.
O=C(C1=C[C@H](c2ccc(C(F)(F)F)cc2)C[C@H](OCCCCO)O1)N1CCOCC1,133,.,.,.,.
Cc1ccc(Cl)c(OCCN2CCCC(C)C2)c1 (stereo unspecified),.,.,34,.,.
CCN(CC)S(=O)(=O)c1ccc(Cl)c(C(=O)Nc2nnc(C)s2)c1,.,.,.,.,.
C#Cc1ccc(CN2CCCC(C(=O)Nc3ccccc3Oc3cccnc3)C2)cc1 (stereo unspecified),.,.,.,.,-6
O=C(Nc1ccccc1-c1ccccc1)c1cnccn1,.,.,13,.,.
CC(C)(C)CC(C)(C)NCC(=O)Nc1c2c(nc3ccccc13)CCC2,.,.,.,.,.
OC(CNCc1ccc(Cl)cc1)COc1ccccc1 (stereo unspecified),.,.,.,.,.
COc1ccc(C(CNC(=O)CCOc2ccccc2)N(C)C)cc1 (stereo unspecified),154,.,.,.,.
SMILES,TRPC4 act,TRPC6 act,TRPC4 potent,TRPC6 inhibitor,TRPC4 inh
COc1ccc(CCNC(=O)CCS(=O)(=O)Cc2ccccc2C)cc1OC,.,.,.,.,.
COc1cc(CN(C)CC2CCCN(CCc3ccccc3F)C2)cc(Cl)c1OC (stereo unspecified),.,.,.,.,-6
CCCn1c(=O)c2ccccc2n2c(SCCOc3ccc(C)cc3)nnc12,.,.,.,.,-6
CN1C2CCC1CC(N(CCc1ccccc1)C(=O)c1ccc(Cl)cc1)C2 (stereo unspecified),.,.,.,.,.
Cc1cc2oc(C(=O)N(Cc3ccccc3)C3CCS(=O)(=O)C3)cc(=O)c2cc1Cl (stereo unspecified),.,.,23,.,.
O=c1c2cc(Br)ccc2nc(-c2cccc(C(F)(F)F)c2)n1O,193,.,.,.,.

# Compound activity (PubChem)
